High-throughput results from PubChem BioAssay.
Efflux pump mplx: inhibitors of Candida efflux pumps in yeast, primary screen, S. cerevisiae, Nile Red, multiplex | S. cerevisiae Candida pump triplex | inhibition, % at 10 µM | 330,000 tested, 0.44% active;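 active means plate passing quality check with inhibition over a set limit, or well fluorescence over plate mean plus 4 SD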;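 further: Nile Red retained in pooled yeast measured as flow cytometry median fluorescence; 0% = buffer negative control and 100% = Enniatin B positive control; higher means more Nile Red kept so more efflux inhibition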
AHR act: AHR activators, primary screen, cell-based, luminescence, luciferase reporter, human | Aryl hydrocarbon receptor (Homo sapiens), P35869 | AHR-responsive luciferase reporter cells | activation, % at 5 µM | 320,000 tested, 2.5% active; in the data active means activation above about 47%;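 further: 0% = vehicle wells and 100% = reference agonist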
TAG inh: inhibitors of triacylglycerol accumulation, primary screen, cell-based, uHTS, fluorescence, H9c2; H9c2 cells, Nile Red lipid (TAG) fluorescence; cells loaded with 200 µM oleic acid; inhibition, % at 12.5 µM; 230,000 tested, 0.66% active;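 active means pattern-corrected inhibition of lipid staining of at least 50% with the nuclear-stain viability signal not falling by more than 50%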;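 further: 0% = DMSO wells and 100% = triacsin C control wells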
Tb MetRS inh: T. brucei MetRS inhibitors, primary screen, biochemical, luminescence | methionyl-tRNA synthetase (Trypanosoma brucei brucei) | purified T. brucei MetRS, ATP depletion, Kinase-Glo luminescence | inhibition, % at 11.9 µM | 360,000 tested, 0.4% active | AID 624268, 2012;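 active means inhibition above a per-plate cutoff of the control wells' mean inhibition plus 3 SD, cut at about 5.5% in these data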;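 further: 0% = DMSO wells median and 100% = median of wells with control inhibitor compound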
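Material: parasite MetRS enzyme / Replication: singlicate, one well per compound / Signal: luminescence of leftover ATP / Schedule: 2 h aminoacylation at 25 °C after 15 min preincubation / Medium: HEPES-MgCl2-KCl buffer plus DTT, spermine, BSA, pyrophosphatase / Doses: 11.9 µM single point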
SMARCA2 activ: SMARCA2 (BRM) function activators, primary screen, cell-based, luminescence, high throughput; MG213 cells, MMTV-luciferase reporter, dexamethasone, overnight; activation, % at 9.1 µM; 370,000 tested, 1% active; in the data active means activation above about 7.8%;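 further: 0% = vehicle wells and 100% = reference activator wells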
* = called active by the depositor. Only some compounds are listed: those with a hit (about 4.1% of all), similar ones and a draw of the others.

`C=C(NC(=O)C(=C)NC(=O)c1csc(C2=NC3c4csc(n4)C4NC(=O)c5csc(n5)C(C(C)(O)C(C)O)NC(=O)C5CSC(=N5)/C(=C/C)NC(=O)C(C(C)O)NC(=O)c5csc(n5)C3(CC2)NC(=O)C(C)NC(=O)C(=C)NC(=O)C(=C)NC(=O)C(C(C)C)NC2C=Cc3c(C(C)O)cc(nc3C2O)C(=O)OC4C)n1)C(N)=O` (centres undefined) gave TAG inh 0, Tb MetRS inh -1 and SMARCA2 activ 8.6*.
For CC1(CCc2ccccc2)NC(=S)N(c2ccc(Cl)cc2)N1 (centres undefined) the results were Efflux pump mplx 0, AHR act 55*, TAG inh -2, Tb MetRS inh -1 and SMARCA2 activ -2.
`O=C(N/N=C/c1c[nH]c2ccccc12)c1ccccc1Cl` gave Efflux pump mplx 0, Tb MetRS inh 1 and SMARCA2 activ 5.
Screening COc1ccc(CN2C3=N[C@H](c4ccccc4)CC(=O)N3/C(=C\c3ccccc3)C2c2ccco2)c(OC)c1 (some centres undefined) returned SMARCA2 activ -2.
O=C(Nc1ccccc1)c1cnc2n(c1=O)CCS2 was read as Efflux pump mplx 0, AHR act 54*, TAG inh 1, Tb MetRS inh 0 and SMARCA2 activ 5.
For Cc1ccc2cccnc2c1NC(=S)NC(=O)c1ccccc1 the results were Efflux pump mplx 0, AHR act 69*, Tb MetRS inh 0 and SMARCA2 activ 2.
Screening Clc1ccc(-n2c(SCc3nc4ccccc4[nH]3)nnc2-c2ccncc2)cc1 returned Efflux pump mplx 0, AHR act 12, Tb MetRS inh 6.7* and SMARCA2 activ -1.
CCN(CC)CCNC(=O)c1cc2c(-c3ccc(Cl)cc3)nn(C)c2s1 was read as Efflux pump mplx 0, AHR act 53*, TAG inh 65*, Tb MetRS inh 0 and SMARCA2 activ 11*.
For COc1ccc2c(c1)C1=NN(/C(C)=C/C(C)=O)C(c3cccc(F)c3)C1CC2 (centres undefined) the results were Efflux pump mplx 0, AHR act 97*, Tb MetRS inh 3 and SMARCA2 activ 1.
`Cc1[nH]c2ccccc2c1C(=O)CN1CCC(C)CC1` gave Efflux pump mplx 0, AHR act 56*, TAG inh -1, Tb MetRS inh 0 and SMARCA2 activ -1.
`CCCC[C@H]1C2CC(OC(=O)Nc3ccccc3Cl)C(C2)[C@H]2CCCCN21` (some centres undefined) gave SMARCA2 activ -1.
CC(=O)Oc1cccc(C2C3=C(CC(C)(C)CC3=O)Nc3ccccc3N2C(C)=O)c1 (centres undefined) was read as Efflux pump mplx 0, AHR act 0, TAG inh 0, Tb MetRS inh -2 and SMARCA2 activ 0.
`Cc1ccc(-c2csc3nc4c5ccccc5c(NCCCN5CCOCC5)nn4c(=O)c23)cc1` gave Efflux pump mplx 0 and AHR act -2.
Screening CC1CC(C)CN(C(=O)c2cc3ccccc3o2)C1 (centres undefined) returned Efflux pump mplx 0, AHR act 58*, TAG inh -6, Tb MetRS inh 0 and SMARCA2 activ 2.
For CCC1(C)Cc2c(sc3nc(NN)n(C)c(=O)c23)CO1 (centres undefined) the results were Efflux pump mplx 0, AHR act 62*, TAG inh 4, Tb MetRS inh 0 and SMARCA2 activ 1.
COc1ccc(/C=N/NC(=O)c2nc(-c3ccccc3)cc(-c3ccccc3)n2)cc1 was read as Efflux pump mplx 0, AHR act 20, Tb MetRS inh 0 and SMARCA2 activ 0.
CCCCOCCCNC(=O)C[C@H]1C[C@@]2(C(=O)OC)C(=C[C@H](COCc3ccccc3)O[C@@H]2C)N(Cc2ccc(Cl)cc2Cl)C1=O was read as SMARCA2 activ -2.
Screening O=C(C1CCCN1S(=O)(=O)c1ccc(Br)s1)N1CCN(c2ccccc2)CC1 (centres undefined) returned SMARCA2 activ -2.
`CCOC(=O)c1c(C)[nH]c(C)c1C(=O)CSc1nc2ccccc2[nH]1` gave Efflux pump mplx 0, AHR act 59*, Tb MetRS inh 0 and SMARCA2 activ 0.
Screening COc1ccc(/C=C2\COc3ccccc3C2=O)cc1OC returned Efflux pump mplx 0, AHR act -1, Tb MetRS inh 0 and SMARCA2 activ 4.
Screening CN(C)c1cc(N/N=C/c2ccccc2C(F)(F)F)nc(N(C)C)n1 returned Efflux pump mplx 0, AHR act 55*, Tb MetRS inh -1 and SMARCA2 activ -2.
CCOC(=O)c1ccc(N=c2scc(C)n2CC)cc1 was read as Efflux pump mplx 0, AHR act 3, Tb MetRS inh 0 and SMARCA2 activ 7.8*.
For Clc1ccc(-c2nnc(-c3ccccc3Cl)o2)cc1 the results were Efflux pump mplx 0, AHR act 49*, Tb MetRS inh -1 and SMARCA2 activ 6.
For COc1cccc(/C=N/n2c(-c3n[nH]c4c3CCC4)n[nH]c2=S)c1OC the results were Efflux pump mplx 0, AHR act 51*, TAG inh 7, Tb MetRS inh 0 and SMARCA2 activ -2.
Screening CCCC1CCC2(CCC(=O)N2CCC#N)CC1 (centres undefined) returned SMARCA2 activ -3.
For COCCn1c(SCC(=O)Nc2cccc(F)c2)nc2c([nH]c3ccccc32)c1=O the results were Efflux pump mplx 0, AHR act 65*, TAG inh 33, Tb MetRS inh 0 and SMARCA2 activ 0.
`COc1ccccc1CCn1cnc(-c2ccccc2OC)c1CC(C)C` gave SMARCA2 activ -2.
`CCOC(=O)CC[C@@]1(C(=O)OCC)C[C@@H](CC(=O)N2CCSCC2)C(=O)N2CCCC=C21` gave SMARCA2 activ -2.
Cc1cc(NCCCN2CCOCC2)n2ncc(-c3ccccc3)c2n1 was read as Efflux pump mplx 0, AHR act 38, TAG inh 8, Tb MetRS inh -1 and SMARCA2 activ 5.
Screening O=C(NCc1ccc(F)c(F)c1)C1CCC(CNS(=O)(=O)c2cccc3cccnc23)CC1 (centres undefined) returned SMARCA2 activ -5.
O=C(Nc1ccccc1)C(Cl)C(=O)c1ccccc1 (centres undefined) was read as Efflux pump mplx 0, AHR act 28, Tb MetRS inh 0 and SMARCA2 activ 5.
For Cc1ccc2nc(SCC(=O)NCc3ccco3)[nH]c2c1 the results were Efflux pump mplx 0, AHR act 77*, Tb MetRS inh 1 and SMARCA2 activ -1.
`Cc1ccccc1NC(=O)c1ccc2c(c1)C(=O)N(CC(C)C)C2=O` gave Efflux pump mplx 0, AHR act 1, Tb MetRS inh 0 and SMARCA2 activ -2.
For Cn1c2ccccc2c2ncn(CCCN3CCOCC3)c(=O)c21 the results were Efflux pump mplx 0, AHR act 50*, TAG inh -9, Tb MetRS inh 1 and SMARCA2 activ 0.
Screening CCOC(=O)CNC(=O)N1CCc2ccc(NC(=O)c3ccccc3OC)cc2C1 returned Efflux pump mplx 0, AHR act 37, TAG inh 33, Tb MetRS inh -1 and SMARCA2 activ -3.
Screening COc1ccc(C(=O)NNC2CC(=O)N(Cc3ccccc3)C2=O)cc1OC (centres undefined) returned Efflux pump mplx 0, AHR act 1, Tb MetRS inh -2 and SMARCA2 activ 7.9*.
